Converted amounts (≈) assume the structure as drawn.
How the values were obtained:
Mycobacterium kansasii [1] = experiment: Antimycobacterial activity against Mycobacterium kansasii 6509/96 after 14 days by microdilution method; type: functional; settings: 6509/96, 336 h
Method in brief: (§1)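 Dilution micromethod for MIC; compounds added to medium as DMSO solutions. Each strain also inoculated onto Löwenstein–Jensen medium to control inoculum sterility and growth. Strain 6509/96 is a clinical isolate; CNCTC strains from the Czech national type culture collection.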

Mycobacterium kansasii [2] = experiment: Antimycobacterial activity against Mycobacterium kansasii CNCTC My 235/80 after 21 days by microdilution method; type: functional; settings: CNCTC My 235/80, 504 h; method in brief: as §1
[3] = test system: Mycobacterium tuberculosis; experiment: Antimycobacterial activity against Mycobacterium tuberculosis CNCTC My 331/88 after 21 days by microdilution method; type: functional; settings: CNCTC My 331/88, 504 h
Method in brief: (§2)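 MIC determined by a dilution micromethod. Strains came from the Czech National Collection of Type Cultures, Prague. Compounds were added to the medium as DMSO solutions. Each inoculum was also plated in parallel on Löwenstein–Jensen medium to check its sterility and growth. The M. avium strain is identical with ATCC 25291 and resistant to INH.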

Mycobacterium avium [4] = experiment: Antimycobacterial activity against Mycobacterium avium CNCTC My 330/88 after 21 days by microdilution method; type: functional; settings: CNCTC My 330/88, 504 h; method in brief: as §2
K562 = experiment: Antiproliferative activity against human K562 cells after 72 hrs by celltiter-blue assay; type: functional, cell-based
Method in brief: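 K-562 grown in RPMI 1640 with ultraglutamine, gentamicin, 10% heat-inactivated FBS at 37 °C; about 10,000 cells/well. Compounds dissolved in DMSO and diluted in DMEM, incubated 72 h at 37 °C, 5% CO2. Viability read by CellTiter-Blue resazurin reduction. GI50 taken where the dose-response curve crosses 50% of untreated control.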

[5] = test system: Mycobacterium tuberculosis; experiment: Antimycobacterial activity against Mycobacterium tuberculosis CNCTC My 331/88 after 14 days by microdilution method; type: functional; settings: CNCTC My 331/88, 336 h; method in brief: as §2
Mycobacterium kansasii [6] = experiment: Antimycobacterial activity against Mycobacterium kansasii 6509/96 after 21 days by microdilution method; type: functional; settings: 6509/96, 504 h; method in brief: as §1
HUVEC = experiment: Antiproliferative activity against HUVEC after 72 hrs by using methylene blue staining; type: cell-based; settings: human
Method in brief: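 HUVEC in culture medium with ultraglutamine, gentamicin, 10% heat-inactivated FBS, 37 °C. Harvested in log phase by trypsinization; about 10,000 cells/well. Compounds in DMSO, diluted in DMEM, incubated 72 h at 37 °C, 5% CO2. Cells then glutaraldehyde-fixed, stained with 0.05% methylene blue for 15 min, eluted with 0.33 N HCl, OD 660 nm. GI50 taken at 50% intersection versus untreated control.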

HeLa = experiment: Cytotoxicity against human HeLa cells after 72 hrs by using methylene blue staining; type: functional, cell-based
Method in brief: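 HeLa cells in RPMI 1640 with supplements, preincubated 48 h without compound. Compound dilutions were then applied to subconfluent monolayers for 72 h at 37 °C, 5% CO2. Cells were glutaraldehyde-fixed, stained with 0.05% methylene blue, eluted with 0.33 N HCl and read at OD 660 nm. CC50 taken at 50% intersection versus negative control.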

Mycobacterium avium [7] = experiment: Antimycobacterial activity against Mycobacterium avium CNCTC My 330/88 after 14 days by microdilution method; type: functional; settings: CNCTC My 330/88, 336 h; method in brief: as §2
Mycobacterium kansasii [8] = experiment: Antimycobacterial activity against Mycobacterium kansasii CNCTC My 235/80 after 14 days by microdilution method; type: functional; settings: CNCTC My 235/80, 336 h; method in brief: as §1

| SMILES | MIC (Mycobacterium kansasii [1]) [µM] | MIC (Mycobacterium kansasii [2]) [µM] | MIC [3] [µM] | MIC (Mycobacterium avium [4]) [µM] | Activity (K562) | MIC [5] [µM] | MIC (Mycobacterium kansasii [6]) [µM] | Activity (HUVEC) | Activity (HeLa) | MIC (Mycobacterium avium [7]) [µM] | MIC (Mycobacterium kansasii [8]) [µM] |
| --- | --- | --- | --- | --- | --- | --- | --- | --- | --- | --- | --- |
| O=c1oc2ccc(Br)cc2c(=S)n1Cc1ccccc1 | 4 (≈ 1.39 µg/mL) | 8 (≈ 2.79 µg/mL) | 2 (≈ 0.696 µg/mL) | 8 (≈ 2.79 µg/mL) | Toxic | 1 (≈ 0.348 µg/mL) | 8 (≈ 2.79 µg/mL) | Toxic | Toxic | 8 (≈ 2.79 µg/mL) | 8 (≈ 2.79 µg/mL) |
| O=c1oc2ccc(Cl)cc2c(=O)n1Cc1ccccc1 | 125 (≈ 36 µg/mL) | 62.5 (≈ 18 µg/mL) | 125 (≈ 36 µg/mL) | 62.5 (≈ 18 µg/mL) | Toxic | 62.5 (≈ 18 µg/mL) | 125 (≈ 36 µg/mL) | Toxic | Toxic | 32 (≈ 9.21 µg/mL) | 32 (≈ 9.21 µg/mL) |
| O=c1oc2ccc(Br)cc2c(=S)n1Cc1ccc(Cl)c(Cl)c1 | 16 (≈ 6.67 µg/mL) | 16 (≈ 6.67 µg/mL) | 4 (≈ 1.67 µg/mL) | 8 (≈ 3.34 µg/mL) | Toxic | 2 (≈ 0.834 µg/mL) | 16 (≈ 6.67 µg/mL) | Toxic | Toxic | 8 (≈ 3.34 µg/mL) | 16 (≈ 6.67 µg/mL) |
| Cc1ccc2oc(=O)n(Cc3ccccc3)c(=O)c2c1 | 62.5 (≈ 16.7 µg/mL) | 62.5 (≈ 16.7 µg/mL) | 62.5 (≈ 16.7 µg/mL) | 62.5 (≈ 16.7 µg/mL) | Toxic | 32 (≈ 8.55 µg/mL) | 125 (≈ 33.4 µg/mL) | Toxic | Toxic | 32 (≈ 8.55 µg/mL) | 62.5 (≈ 16.7 µg/mL) |

Reference: ChEMBL document CHEMBL1177835, “A note to the biological activity of benzoxazine derivatives containing the thioxo group” (Eur J Med Chem, 2010)
